The source made the active and inactive calls. The calls are words filed in the database; no cut-off is given here.

Data set [1] concerns the target T1, NAD-dependent protein deacetylase sirtuin-1 (Homo sapiens) (UniProt Q96EB6).
T1 sequence (whole entry): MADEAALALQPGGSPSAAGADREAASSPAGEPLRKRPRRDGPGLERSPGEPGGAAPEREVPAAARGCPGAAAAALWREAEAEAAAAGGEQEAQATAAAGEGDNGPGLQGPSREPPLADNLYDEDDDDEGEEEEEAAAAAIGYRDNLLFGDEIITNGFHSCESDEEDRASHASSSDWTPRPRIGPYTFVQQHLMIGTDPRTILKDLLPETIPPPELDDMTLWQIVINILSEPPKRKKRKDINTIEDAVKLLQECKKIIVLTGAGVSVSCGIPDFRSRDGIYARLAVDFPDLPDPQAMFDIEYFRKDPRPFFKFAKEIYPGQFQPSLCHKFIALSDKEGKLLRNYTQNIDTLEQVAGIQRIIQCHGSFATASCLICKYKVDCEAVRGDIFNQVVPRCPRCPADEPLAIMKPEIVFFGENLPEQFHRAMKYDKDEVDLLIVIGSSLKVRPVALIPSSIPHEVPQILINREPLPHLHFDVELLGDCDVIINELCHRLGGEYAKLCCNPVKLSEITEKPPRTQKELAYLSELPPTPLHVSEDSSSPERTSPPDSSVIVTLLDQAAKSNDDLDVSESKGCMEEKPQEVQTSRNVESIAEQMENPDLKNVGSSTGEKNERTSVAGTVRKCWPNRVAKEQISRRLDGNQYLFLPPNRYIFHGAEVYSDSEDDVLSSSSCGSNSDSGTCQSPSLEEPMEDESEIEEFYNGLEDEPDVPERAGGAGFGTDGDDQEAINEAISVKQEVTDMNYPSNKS
The data set is described as follows: Activation of human SIRT1 expressed in Escherichia coli BL21Start assessed as concentration required to increase 50% enzyme activity by mass spectrometry assay. The method, boiled down:
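Truncated SIRT1 was expressed in E. coli BL21Start (DE3) and purified on Ni2+ chelate. Reaction: 10 nM enzyme, 0.5 µM biotinylated, fluorophore-tagged p53-derived 20-mer acetyl-lysine peptide and 120 µM NAD+, in 50 mM Tris-acetate pH 8 with NaCl, KCl, MgCl2, 5 mM DTT and 0.05% BSA; DMSO vehicle; 25 min at 25 °C. Stopped with formic acid/nicotinamide; acetylated versus deacetylated peptide read by mass spectrometry. EC1.5 is the concentration raising activity by 50%, the mean of three titration curves.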

Data set [2] can be described thus: Terminal half life in Sprague-Dawley rat at 100 mg/kg, po or 10 mg/kg, iv. The format is ADME, organism-based. The settings on record: in vivo, read-out: beta t1/2 (converted). The method, boiled down:
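Male Sprague-Dawley rats (250 g, 3 per dose group) received 100 mg/kg by oral gavage in 2% HPMC + 0.2% DOSS, or 10 mg/kg iv by tail vein in 10% ethanol/40% PEG/50% H2O. Blood was drawn at 0.033-24 h postdose for drug levels.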

The subject of data set [3] is Rattus norvegicus. The data set is described as follows: Antidiabetic activity in genetic Zucker fa/fa rat model assessed as reduction of fed blood glucose level at 100 mg/kg, po daily once after 3 weeks relative to control. The arrangement: dose 100 mg/kg. The format is functional, organism-based. The method, boiled down:
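Male Zucker fa/fa rats, housed singly, were gavaged daily from 7 weeks of age with 100 mg/kg or vehicle (2% HPMC + 0.2% DOSS), 5 per group. Fed tail-vein glucose was taken on day 22. Also on day 22, after an overnight fast, sodium pyruvate 1 g/kg was given ip and glucose was read at 0-90 min.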

Data set [4] relates to Rattus norvegicus. The data set is described as follows: Antidiabetic activity in genetic Zucker fa/fa rat model assessed as increase in glucose infusion rate at 100 mg/kg, po daily once after 4 weeks by hyperinsulinemic-euglycemic clamp. The format is functional. The method, boiled down: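 Zucker fa/fa rats, cannulated 5 days beforehand and fasted 8 h, underwent the clamp after 4 weeks of dosing. [3-3H]glucose tracer was primed and infused, then insulin 25 (mU/kg)/min was started. Variable 50% dextrose held blood glucose at 100 mg/dL over 120 min, with tracer specific activity sampled at 110 and 120 min.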

Data set [5] is described as follows: Inhibition of CYP1A at 25 uM. The format is ADME. In short, it runs like this: (§1)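 Inhibition of CYP isozymes was tested up to a highest concentration of 25 µM.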
Data set [6] deals with Cytochrome P450 2C9 (Homo sapiens, UniProt P11712). The data set is described as follows: Inhibition of CYP2C9 at 25 uM. The format is ADME. The method, boiled down: as §1
In data set [7] the target is Cytochrome P450 3A4 (Homo sapiens, UniProt P08684). The data set is described as follows: Inhibition of CYP3A4 at 25 uM. The format is ADME. In short, it runs like this:
as §1

The target of data set [8] is T2, Alpha-2A adrenergic receptor (Homo sapiens, UniProt P08913).
T2 sequence (P08913 whole entry): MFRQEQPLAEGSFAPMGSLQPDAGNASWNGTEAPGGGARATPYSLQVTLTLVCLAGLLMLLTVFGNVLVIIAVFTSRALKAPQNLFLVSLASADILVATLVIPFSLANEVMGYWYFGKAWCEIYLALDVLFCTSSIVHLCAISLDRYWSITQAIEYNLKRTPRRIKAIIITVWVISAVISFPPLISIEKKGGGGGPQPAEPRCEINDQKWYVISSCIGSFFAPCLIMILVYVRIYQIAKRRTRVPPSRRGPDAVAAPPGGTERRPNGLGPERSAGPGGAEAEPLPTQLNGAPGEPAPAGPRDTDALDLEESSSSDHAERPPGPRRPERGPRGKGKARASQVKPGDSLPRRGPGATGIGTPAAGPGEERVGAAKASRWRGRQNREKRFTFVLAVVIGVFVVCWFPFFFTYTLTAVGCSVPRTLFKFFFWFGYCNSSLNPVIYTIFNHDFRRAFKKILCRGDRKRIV
The data set is described as follows: Inhibition of adrenergic alpha2A receptor.

The target of data set [9] is T3, Muscarinic acetylcholine receptor M2 (Homo sapiens, UniProt P08172).
T3 sequence (P08172 whole entry): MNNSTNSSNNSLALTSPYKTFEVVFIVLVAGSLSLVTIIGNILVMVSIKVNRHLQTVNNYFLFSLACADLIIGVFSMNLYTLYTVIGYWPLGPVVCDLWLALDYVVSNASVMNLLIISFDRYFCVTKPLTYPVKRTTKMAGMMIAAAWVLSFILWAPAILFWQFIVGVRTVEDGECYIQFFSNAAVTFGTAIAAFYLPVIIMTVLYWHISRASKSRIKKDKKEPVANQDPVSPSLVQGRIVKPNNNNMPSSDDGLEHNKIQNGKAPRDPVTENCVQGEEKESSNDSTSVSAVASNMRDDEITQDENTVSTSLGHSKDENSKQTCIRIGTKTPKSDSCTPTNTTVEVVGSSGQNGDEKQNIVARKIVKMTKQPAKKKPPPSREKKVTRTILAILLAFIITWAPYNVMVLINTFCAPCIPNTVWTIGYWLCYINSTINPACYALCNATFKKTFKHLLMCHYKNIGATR
The data set is described as follows: Inhibition of muscarinic M2 receptor.

Data set [10] addresses Sodium-dependent noradrenaline transporter (Homo sapiens, UniProt P23975). The data set is described as follows: Inhibition of norepinephrine transporter.
For data set [11], the system named is Salmonella typhimurium. The data set is described as follows: Mutagenic activity in Salmonella Typhimurium TA98 in presence of S9 activation. The format is toxicity, organism-based. The settings on record: salmonella enterica subsp. enterica serovar typhimurium.

Sequence of Sodium-dependent noradrenaline transporter (P23975 whole entry): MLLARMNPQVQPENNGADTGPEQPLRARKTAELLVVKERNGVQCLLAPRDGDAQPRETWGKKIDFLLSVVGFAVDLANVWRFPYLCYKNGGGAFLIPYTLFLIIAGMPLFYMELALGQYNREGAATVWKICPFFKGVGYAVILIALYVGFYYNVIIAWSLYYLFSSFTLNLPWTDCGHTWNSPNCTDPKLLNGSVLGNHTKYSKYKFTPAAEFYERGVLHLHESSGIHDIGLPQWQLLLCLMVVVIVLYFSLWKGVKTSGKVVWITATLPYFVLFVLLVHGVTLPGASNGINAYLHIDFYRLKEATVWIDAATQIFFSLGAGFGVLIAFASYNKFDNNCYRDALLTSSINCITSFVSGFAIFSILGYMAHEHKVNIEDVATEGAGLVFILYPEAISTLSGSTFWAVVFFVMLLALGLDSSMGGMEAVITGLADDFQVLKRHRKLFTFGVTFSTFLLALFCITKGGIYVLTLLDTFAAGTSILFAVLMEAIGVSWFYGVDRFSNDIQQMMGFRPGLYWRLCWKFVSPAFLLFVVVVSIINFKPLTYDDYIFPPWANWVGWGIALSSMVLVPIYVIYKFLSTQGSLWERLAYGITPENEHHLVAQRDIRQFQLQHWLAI
Sequence of Cytochrome P450 2C9 (P11712 whole entry): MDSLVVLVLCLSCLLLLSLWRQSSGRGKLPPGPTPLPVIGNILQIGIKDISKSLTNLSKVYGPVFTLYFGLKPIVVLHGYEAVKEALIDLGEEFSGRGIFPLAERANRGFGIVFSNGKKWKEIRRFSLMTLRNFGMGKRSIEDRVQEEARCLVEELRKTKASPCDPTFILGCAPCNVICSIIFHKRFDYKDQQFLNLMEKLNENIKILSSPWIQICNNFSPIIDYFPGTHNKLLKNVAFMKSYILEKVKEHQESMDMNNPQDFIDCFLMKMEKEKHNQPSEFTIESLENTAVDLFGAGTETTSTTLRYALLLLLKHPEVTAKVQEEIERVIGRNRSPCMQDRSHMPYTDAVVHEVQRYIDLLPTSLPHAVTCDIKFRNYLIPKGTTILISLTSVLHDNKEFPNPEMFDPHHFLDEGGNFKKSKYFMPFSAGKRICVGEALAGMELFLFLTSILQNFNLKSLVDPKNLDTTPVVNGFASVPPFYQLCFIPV
Sequence of Cytochrome P450 3A4 (P08684 whole entry): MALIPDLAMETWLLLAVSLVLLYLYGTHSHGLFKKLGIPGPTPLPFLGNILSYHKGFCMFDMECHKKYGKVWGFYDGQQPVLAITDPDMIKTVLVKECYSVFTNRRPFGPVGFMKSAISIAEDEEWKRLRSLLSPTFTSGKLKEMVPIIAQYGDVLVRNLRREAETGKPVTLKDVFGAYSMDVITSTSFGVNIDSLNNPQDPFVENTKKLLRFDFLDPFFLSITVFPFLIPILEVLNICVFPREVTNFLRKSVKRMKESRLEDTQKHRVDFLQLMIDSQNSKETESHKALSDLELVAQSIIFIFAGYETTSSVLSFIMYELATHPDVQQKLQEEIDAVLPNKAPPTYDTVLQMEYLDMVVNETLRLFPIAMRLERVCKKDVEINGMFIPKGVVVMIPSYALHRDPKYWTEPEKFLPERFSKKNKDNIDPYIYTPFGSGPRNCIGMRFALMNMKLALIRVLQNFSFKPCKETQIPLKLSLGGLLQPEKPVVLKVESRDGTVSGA

Usually IC50 stands for the concentration that inhibits the measured activity by half. For the compound `O=C(Nc1ccccc1-c1cn2c(CN3CCNCC3)csc2n1)c1cnc2ccccc2n1`, the Activity was 0.16 µM in [1]; 35% in data set [4]; “Not Active” in [5]; “Not Active” in data set [6]; “Not Active” in [7]; “Non-toxic” in data set [11]. Moreover, in [2], the half-life was 8.4 h. In addition, in data set [3], the outcome was Active. For the same compound, the 50% inhibitory concentration (IC50) came to 2830 nM in [8], 6280 nM in data set [9] and 2470 nM in data set [10].

Source of the values: ChEMBL document CHEMBL1140923, “Discovery of imidazo[1,2-b]thiazole derivatives as novel SIRT1 activators” (J Med Chem, 2009).
